PMC6139374 (Cell, 2018)
“And” between values parts separate entries of the source, which are not always exact repeats. Equal entries are not always repeated. One block for each molecule: values may come before it. Where no end group is shown, it is not given here. Side-chain parts run from the residue outwards. [ ]: non-standard residue; d: D form. Dap = NC[C@H](N)C(=O)O

Experiments:
GSK3 peptide substrate = assay: Radiometric kinase assay, steady-state kinetics of semisynthetic Akt1 forms; type: biochemical; conditions: for kcat/Km, within fold of that of A2: low kcat/Km, compared with non-C-terminally phosphorylated enzyme A2; for catalytic efficiency (kcat/Km), fold lower relative to A1: compared with pThr308/pSer473 form A1
Akt1 PH domain [1] = target: T1, Akt1 PH domain (Homo sapiens, UniProt P31749); assay: Competition binding assay displacing fluorescein-labeled PIP3; conditions: competition with fluorescein-labeled PIP3
How it was run: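 Competition format: 50 nM fluorescein-labeled soluble PIP3 with 1 μM Akt PH domain and varied unlabeled soluble phosphoinositide competitor (PIP3 di-C6 or PI(3,4)P2 di-C8). Buffer was 50 mM HEPES pH 7.5, 2 mM DTT, 0.05 mg/ml ovalbumin; incubated 30 min at room temperature, then fluorescence anisotropy read. Sigmoidal fit gave IC50, converted to Ki using free labeled ligand, free PH domain and probe Kd.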

[2] = target: non-C-terminally phosphorylated Akt1 (A2) (Homo sapiens, UniProt P31749); assay: Kinase assay, effect of phosphoinositides on activity; type: biochemical; conditions: 250 μM ATP, 20 μM GSK3 peptide, 10 mM MgCl2
How it was run: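 Also present: 250 μM ATP with 32P-γ-ATP and 20 μM biotinylated GSK3 peptide. Added either 400 μM DOPC vesicles with 5 mol% PIP3 or 20 μM soluble PI(3,4)P2 (di-C8). Product was captured on 30 kDa filters and counted by scintillation; runs done at least twice.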

[3] = target: FL-Akt1-pThr308/pSer473 (A1) and FL-Akt1-pThr308/2pSer477,Thr479 (A6) (Homo sapiens, UniProt P31749); assay: Kinase inhibition assays with Akt inhibitors; type: biochemical; conditions: 250 μM ATP, 20 μM GSK3 peptide
[4] = target: FL-Akt1-pThr308, pSer477,pThr479 (A6) (Homo sapiens, UniProt P31749); assay: Fluorescence anisotropy binding of soluble PIP3
How it was run: (§1)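 Varying concentrations of semisynthetic full-length Akt1 were mixed with 50 nM fluorescein-labeled soluble PIP3 (di-C6). Buffer was 50 mM HEPES pH 7.5, 2 mM DTT, 0.05 mg/ml ovalbumin; incubated 30 min at room temperature. Fluorescence anisotropy was recorded at 23°C.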

[5] = target: FL-Akt1-pThr308/non-p C tail (A2) (Homo sapiens, UniProt P31749); assay: Fluorescence anisotropy binding of soluble PIP3; conditions: stated as nearly identical to the value for A1
How it was run: as §1

Akt1 PH domain [6] = target: T1, Akt1 PH domain; assay: Fluorescent binding assay of PIP3 with Mg addition; conditions: Mg addition up to 10 mM
[7] = target: FL-Akt1-pThr308/pSer473 (A1) (Homo sapiens, UniProt P31749); assay: Fluorescence anisotropy binding of soluble PIP3; conditions: fluorescein-labeled soluble PIP3 (di-C6), 50 nM
How it was run: as §1

[8] = target: pSer477,pThr479 Akt1 (A6) (Homo sapiens, UniProt P31749); assay: Kinase assay, effect of PIP3 on activity; type: biochemical; conditions: addition of excess soluble PIP3
[9] = target: non-phosphorylated FL-Akt1 (A9) (Homo sapiens, UniProt P31749); assay: Fluorescence anisotropy binding of soluble PIP3; conditions: fluorescein-labeled soluble PIP3, 50 nM
How it was run: as §1

Akt1 = Akt1 (human, UniProt P31749 1-480); assay: kinase inhibition assay
[10] = target: non-C-terminally phosphorylated Akt1, C-terminally labeled with fluorescein (human) (UniProt P31749); assay: fluorescence polarisation

FL-Akt1-pThr308/pSer473 (A1) and FL-Akt1-pThr308/2pSer477,Thr479 (A6), sequence (P31749 whole entry): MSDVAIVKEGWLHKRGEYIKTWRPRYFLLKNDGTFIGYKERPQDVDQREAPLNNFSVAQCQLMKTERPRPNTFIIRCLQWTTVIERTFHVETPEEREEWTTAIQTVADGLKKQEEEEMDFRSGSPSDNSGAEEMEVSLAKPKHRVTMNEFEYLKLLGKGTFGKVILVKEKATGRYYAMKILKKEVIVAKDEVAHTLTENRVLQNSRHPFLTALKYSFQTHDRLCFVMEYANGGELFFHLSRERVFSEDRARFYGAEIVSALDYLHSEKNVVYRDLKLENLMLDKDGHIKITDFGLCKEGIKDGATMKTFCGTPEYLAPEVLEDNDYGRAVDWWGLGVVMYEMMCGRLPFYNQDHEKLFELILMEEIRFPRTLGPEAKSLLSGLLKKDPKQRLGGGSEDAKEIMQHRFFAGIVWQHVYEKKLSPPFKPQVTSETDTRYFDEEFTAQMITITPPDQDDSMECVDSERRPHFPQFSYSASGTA
FL-Akt1-pThr308, pSer477,pThr479 (A6), sequence (P31749 whole entry): as above
non-C-terminally phosphorylated Akt1 (A2), sequence (P31749 whole entry): as above
T1 sequence (P31749 1-121): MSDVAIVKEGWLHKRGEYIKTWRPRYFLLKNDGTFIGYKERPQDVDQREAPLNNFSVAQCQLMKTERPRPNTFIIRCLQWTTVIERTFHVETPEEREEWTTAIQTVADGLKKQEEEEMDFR
pSer477,pThr479 Akt1 (A6), sequence (P31749 whole entry): as the sequence (P31749 whole entry) above
FL-Akt1-pThr308/pSer473 (A1), sequence (P31749 whole entry): as above
non-phosphorylated FL-Akt1 (A9), sequence (P31749 whole entry): as above
Akt1, sequence (P31749 whole entry): as above
FL-Akt1-pThr308/non-p C tail (A2), sequence (P31749 whole entry): as above

Molecule: A7: full-length Akt1 pThr308, pSer477 form
kcat/Km, within fold of that of A2 (GSK3 peptide substrate): ≤ 3 fold

binding to Akt1 PH domain (Akt1 PH domain [1]): high affinity
stimulation of enzymatic activity of A2 [2]: did not stimulate
Molecule: CCCCCCCC(=O)OC[C@H](COP(=O)(O)O[C@H]1[C@H](O)[C@@H](O)[C@H](OP(=O)(O)O)[C@@H](OP(=O)(O)O)[C@H]1O)OC(=O)CCCCCCC [soluble PI(3,4)P2]

Molecule: A1: semisynthetic full-length Akt1, pThr308/pSer473
catalytic efficiency, fold larger than that of Asp473 form A4 (GSK3 peptide substrate; A1 vs A4): > 100 fold and 100 fold
kcat/Km, fold greater than that of A2 (GSK3 peptide substrate; pThr308 set of full-length Akt1, v/[E] vs [ATP]): about 500 fold

activity, fold more active than A1 (GSK3 peptide substrate; compared with pSer473 form A1): ~ 2 fold
Molecule: A5: full-length Akt1 pThr308, triply phosphorylated C-tail form

sensitivity of A6 relative to A1 to the inhibitor [3]: distinct sensitivities
Molecule: NC1(c2ccc(-c3nc4ccn5c(=O)[nH]nc5c4cc3-c3ccccc3)cc2)CCC1 [MK2206]

Molecule: A4: full-length Akt1 pThr308, Asp473 form
kcat/Km, within fold of that of A2 (GSK3 peptide substrate): ≤ 3 fold

Molecule: A6: full-length Akt1 pThr308 with pSer477/pThr479
catalytic efficiency (kcat/Km), fold lower relative to A1 (GSK3 peptide substrate): 8 fold

Molecule: A12: R144A point mutation in the context of pSer473 Akt1
catalytic efficiency (kcat/Km), fold lower relative to A1 (GSK3 peptide substrate): ~ 50 fold

Molecule: A8: full-length Akt1 pThr308, pSer479 form as printed
kcat/Km, within fold of that of A2 (GSK3 peptide substrate): ≤ 3 fold

Kd, fold greater than for A1 or A2 ([4]; A6 vs A1 or A2, weakened binding): 4 fold
Kd ([4]; fluorescein-labeled soluble PIP3, 50 nM): 800 nM
Kd [5]: ~200 nM
increase of Kd on Mg addition (Akt1 PH domain [6]): ~ 3 fold
Kd [7]: ~200 nM
effect on catalytic activity of A6 [8]: minimally impacted
stimulation of enzymatic activity of A2 [2]: did not stimulate
Kd [9]: 90 nM
Molecule: phosphatidyl inositol 3,4,5-triphosphate [soluble PIP3]

Molecule: CC(C)NC[C@@H](C(=O)N1CCN(c2ncnc3c2[C@H](C)C[C@H]3O)CC1)c1ccc(Cl)cc1 [GDC0068]
apparent Ki ratio, A6 relative to A1 ([3]; Ki lower for A1, higher for A6): 8 fold

Molecule: A3: full-length Akt1 pSer473 form lacking phosphorylation at Thr308
catalytic efficiency (kcat/Km), fold lower relative to A1 (GSK3 peptide substrate): 500 fold

Ki (Akt1): 3600 nM
Molecule: GRPRTT[Dap]([Ac-ATP‑γS])FAE [GSK3 peptide-ATP conjugate bisubstrate analog]

Kd [10]: 200 nM
B1: GST-PDK1 (enzyme)
chain: MARTTSQLYDAVPIQSSVVLCSCPSPSMVRTQTESSTPPGIPGGSRQGPAMDGTAAEPRPGAGSLQHAQPPPQPRKKRPEDFKFGKILGEGSFSTVVLARELATSREYAIKILEKRHIIKENKVPYVTRERDVMSRLDHPFFVKLYFTFQDDEKLYFGLSYAKNGELLKYIRKIGSFDETCTRFYTAEIVSALEYLHGKGIIHRDLKPENILLNEDMHIQITDFGTAKVLSPESKQARANSFVGTAQYVSPELLTEKSACKSSDLWALGCIIYQLVAGLPPFRAGNEYLIFQKIIKLEYDFPEKFFPKARDLVEKLLVLDATKRLGCEEMEGYGPLKAHPFFESVTWENLHQQTPPKLTAYLPAMSEDDEDCYGNYDNLLSQFGCMQVSSSSSSHSLSASDTGLPQRSGSNIEQYIHDLDSNSFELDLQFSEDEKRLLLEKQAGGNPWHQFVENNLILKMGPVDKRKGLFARRRQLLLTEGPHLYYVDPVNKVLKGEIPWSQELRPEAKNFKTFFVHTPNRTYYLMDPSGNAHKWCRKIQEVWRQRYQSHPDAAVQ

B2: A16: Δ143-Akt1-pThr308 construct possessing Asp473 (protein, UniProt P31749 1-480, looked up, variant del1-143 S473D)
RAC-alpha …: RVTMNEFEYLKLLGKGTFGKVILVKEKATGRYYAMKILKKEVIVAKDEVAHTLTENRVLQNSRHPFLTALKYSFQTHDRLCFVMEYANGGELFFHLSRERVFSEDRARFYGAEIVSALDYLHSEKNVVYRDLKLENLMLDKDGHIKITDFGLCKEGIKDGATMKTFCGTPEYLAPEVLEDNDYGRAVDWWGLGVVMYEMMCGRLPFYNQDHEKLFELILMEEIRFPRTLGPEAKSLLSGLLKKDPKQRLGGGSEDAKEIMQHRFFAGIVWQHVYEKKLSPPFKPQVTSETDTRYFDEEFTAQMITITPPDQDDSMECVDSERRPHFPQFDYSASGTA
modifications: pThr308
kcat/Km, within fold of each other (GSK3 peptide substrate; Δ143-Akt1-pThr308 constructs A15-A18): ≤ 3 fold
